ADAM17 inh: inhibits human ADAM17; recombinant ADAM17, EDANS/DABCYL FRET peptide cleavage; inhibition, % at 6.95 µM; actives 0.83% (n = 370,000); AID 720648;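 active = inhibition above the mean of compounds lying between control limits plus 3 SD, set per campaign, cut at about 8.5% in these data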;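 also: 0% = DMSO-only wells as the low control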
GASC-1 inh: inhibitors of human GASC-1 (JMJD2C) demethylase | GST-JMJD2C(1-420) H3K9me3 demethylation, DELFIA europium | actives 0.069% (n = 330,000) | inhibition, % at 2.35 µM | AID 2099 | Q9H3R0;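 active = more than half of a compound's replicate wells show inhibition beyond 50%, single wells judged on their own value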;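 also: signal counts dimethyl H3K9 product captured on neutravidin plate; 0% = median of DMSO wells and 100% = 0.3 times that DMSO median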
Target sequence (Q9H3R0 1-420 limits assumed): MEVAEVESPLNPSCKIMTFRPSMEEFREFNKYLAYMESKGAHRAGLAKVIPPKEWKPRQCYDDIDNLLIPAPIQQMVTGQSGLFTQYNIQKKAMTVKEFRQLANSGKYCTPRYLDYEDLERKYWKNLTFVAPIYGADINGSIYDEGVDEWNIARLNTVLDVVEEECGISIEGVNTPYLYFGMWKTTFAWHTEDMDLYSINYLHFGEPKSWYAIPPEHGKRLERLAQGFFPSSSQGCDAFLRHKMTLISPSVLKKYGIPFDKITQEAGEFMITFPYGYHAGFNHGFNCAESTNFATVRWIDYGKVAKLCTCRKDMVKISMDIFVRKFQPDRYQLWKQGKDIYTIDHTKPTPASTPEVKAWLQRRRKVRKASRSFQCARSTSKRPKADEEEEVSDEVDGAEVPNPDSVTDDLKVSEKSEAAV
ADAM10 inh: inhibitors of human ADAM10. recombinant ADAM10, EDANS/DABCYL FRET peptide cleavage, 3 h. actives 0.62% (n = 370,000). inhibition, % at 7 µM. AID 720582. O14672;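 active = inhibition above a per-campaign cutoff equal to the mean of compounds falling between control-based bounds plus 3 SD, cut at about 20% in these data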;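 also: 0% = DMSO wells while the 100% control is not disclosed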
KLK7 zymogen act: activators of human kallikrein-7 zymogen. purified proKLK7, EDANS-DABCYL substrate fluorescence; 100% is mature enzyme control, 0% vehicle. P49862. actives 0.9% (n = 370,000). activation, % at 7 µM;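 active = activation above the mean of all tested compounds plus 3 SD, computed per campaign excluding outliers beyond control limits, cut at about 13% in these data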
Target sequence (P49862 whole entry, looked up): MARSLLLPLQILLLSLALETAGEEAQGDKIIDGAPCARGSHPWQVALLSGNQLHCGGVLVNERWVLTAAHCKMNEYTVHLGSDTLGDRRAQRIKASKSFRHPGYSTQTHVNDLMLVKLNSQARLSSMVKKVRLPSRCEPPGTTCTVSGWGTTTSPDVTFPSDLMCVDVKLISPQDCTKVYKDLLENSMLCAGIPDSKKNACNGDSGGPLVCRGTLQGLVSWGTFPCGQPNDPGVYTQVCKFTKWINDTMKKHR
NR2E3 ag-1: activates human NR2E3 receptor; CHO-S Gal4-NCOR/VP16-NR2E3 two-hybrid, luciferase; inhibition of corepressor binding, % at 3.98 µM; actives 0.35% (n = 360,000); AID 602229;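 active = inhibition above the mean of all tested compounds plus 3 SD, cut at about 70% in these data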;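 also: 0% = DMSO with NR2E3 transfected cells and 100% = cells lacking NR2E3 construct; higher means lower luciferase signal from less NR2E3 corepressor binding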
NR2E3 ag-2: agonists of human nuclear receptor NR2E3; Q9Y5X4; GST-NR2E3/biotin-RetCOR TR-FRET, 1536-well; inhibition of corepressor binding, % at 4.78 µM; actives 0.12% (n = 320,000); AID 2300;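 active = percent inhibition above the cutoff of mean plus 3 SD of all tested compounds, set per screening campaign, cut at about 20% in these data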;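 also: 0% = DMSO wells and 100% = biotin wells as full block of FRET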
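System: GST-tagged NR2E3 plus biotinylated RetCOR corepressor; Amount: 1.35 nM GST-tagged NR2E3 final; Dosing: single nominal compound dose of 4.8 µM; Schedule: 5 h incubation at 4 °C; Technique: TR-FRET with europium anti-GST and streptavidin-D2, 340 nm excitation; Controls: biotin wells as high control, 0.6% DMSO wells as low control.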
KLK7 act conf: confirmation of human kallikrein-7 zymogen activators; purified proKLK7, EDANS-DABCYL substrate fluorescence; scaled: vehicle 0, mature enzyme 100; actives 68% (n = 3,200); activation, % at 7 µM; shares compounds with KLK7 zymogen act;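 active = activation, as change over the incubation, above the mean of all tested compounds plus 3 SD, cut at about 13% in these data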
EDANS-DABCYL int: optically interferes with EDANS-DABCYL signal, flagging KLK7 hits; shares compounds with KLK7 zymogen act; EDANS-DABCYL substrate fluorescence interference, no enzyme, 4 h; solvent 0%, active enzyme control 100%; activation, % at 7 µM; actives 80% (n = 3,200);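 active = activation above the all-compound mean plus 3 SD, ignoring values outside control-based bounds, cut at about 4.8% in these data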;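 also: value is the 4 h activation minus the activation read at time zero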
K7 EDANS ctr: optically interferes with EDANS-DABCYL fluorescence, kallikrein-7 activator counter-screen | actives 20% (n = 250) | EDANS-DABCYL peptide fluorescence interference, no enzyme | shares compounds with KLK7 zymogen act | EC50, µM;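 active = compounds that raise the fluorescence signal in this interference counterscreen, with EC50 at or below 10 µM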;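 also: intact quenched peptide substrate alone read at 355 nm excitation and 520 nm emission; signal is fluorescence gain from T0 to T4 after four hours at room temperature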
Starred values were filed as active, the others as inactive; i = inactive; ? = inconclusive; . = no result shown. Only some compounds are listed: those with a hit (about 2.5% of all), similar ones and a draw of the others.

SMILES	ADAM17 inh	GASC-1 inh	ADAM10 inh	KLK7 zymogen act	NR2E3 ag-1	NR2E3 ag-2	KLK7 act conf	EDANS-DABCYL int	others
Cc1ccccc1C(=O)N(C)[C@H]1C[C@H]2c3[nH]c4ccccc4c3CCN2C[C@H]1[C@H](C)O	-37	.	-165	5	8	.	.	.
Cc1[nH]nc2c1C(c1ccc(OC(=O)c3ccco3)cc1)C(C#N)=C(N)O2 (stereo not drawn)	4	-4	8	310*	-12	-3	1	-2
CC(C)=CCC/C(C)=C/CNC(=O)C[C@H]1C[C@H](C(=O)N(C(C)C)C(C)C)[C@@]2(C)c3[nH]c4cc(-c5ccco5)ccc4c3CCN2C1=O	-114	.	-360	-4	0	.	.	.
Cc1ccccc1NC(=O)N1CCC(NC(=O)C2CCCCC2)CC1	0	4	11	0	-17	5	.	.
CCN1CCN(CCCNC(=O)c2ccc3c(c2)N(Cc2ccccc2)CCS3)CC1	i	0	i	35*	-3	-2	-26	-28
Cc1ccc(SC[C@H](CC(C)C)N2CCN(CCc3ccccc3)CCC2=O)cc1	-1	-5	11	2	-66	.	.	.
O=C(NCC(=O)N1CCN(Cc2c(F)cccc2Cl)CC1)c1cccs1	-3	.	3	1	7	.	.	.
CC(C)C[C@H]1CNC(=S)N1C[C@H]1CCCN1C[C@H](Cc1ccc(O)cc1)N1C[C@H](CC(C)C)N(CCc2ccccc2)C1=S	0	.	13	0	-4	.	.	.
C#CCn1c(=NC(=O)c2ccc(S(=O)(=O)N3CCCc4ccccc43)cc2)sc2cc(S(N)(=O)=O)ccc21	2	.	11	51*	-42	-2	8	24*
O=C(Cc1ccccc1)NNS(=O)(=O)c1ccc(F)cc1	0	1	-6	0	11	-2	.	.
O=C(O)c1cc2cccc(S(=O)(=O)N3CCCCC3)c2cc1O	-41	-3	-108	21*	4	0	85*	88*
COc1ccc(OCCC(=O)OCC(=O)Nc2cccc(S(=O)(=O)N3CCOCC3)c2)cc1	2	-10	5	0	11	-2	.	.
Cc1ccc(CNc2nc(NC(C)C)nc3ccsc23)c(C)c1	-1	.	-17	0	-26	.	.	.
COc1ccc(-c2c(C)oc3c(CN4CCCCC4C)c(O)ccc3c2=O)cc1 (stereo not drawn)	i	6	i	41*	-2	-2	50*	52*
Cc1ccc(C(=O)Nc2ccccc2N2CCCC2)s1	-7	6	-25	0	-8	-2	.	.
Cc1c(C)c2ccc(O)c(CN3CCCC3)c2oc1=O	i	22	i	61*	-25	0	64*	66*
CCOC(=O)c1ccc(C(=O)OCC)c(NC(=S)Nc2ccc([N+](=O)[O-])cc2OC)c1	-134	6	-480	13*	-34	2	12	6.9*
CSc1ccc(C2=C/C(=C3/SC(=S)NC3=O)c3ccccc3O2)cc1	-11	.	-19	0	23	.	.	.
CCCc1cc(=O)oc2cc(C)cc(OCC(=O)N3CCC(C(=O)O)CC3)c12	-242	?	i	16*	-13	2	13*	16*
Cc1cc(/C=C(\C#N)C(=O)Nc2ccccc2F)c(C)[nH]1	-28	-1	-72	32*	-103	0	6	6.9*
COc1ccc(-c2cc(=O)c3c(O)c(OC)c(OC)c(OC)c3o2)cc1	-3	.	-4	0	-47	.	.	.
COC(=O)Cc1c(C)c2ccc(OCC(=O)N3CCC(C)CC3)c(C)c2oc1=O	-226	-2	i	3	6	3	.	.
Cc1cc(=O)oc2cc(OCC(=O)N3CCOCC3)c(Cl)cc12	i	4	i	18*	-39	.	33*	24*	K7 EDANS ctr=>70
CN(C(=O)CCS(=O)(=O)c1cc2c(cc1Cl)NC(=O)CO2)C1CCCCC1	-2	-2	-1	0	1	4	.	.
Cc1nc2[nH]c(=O)c3c(n2n1)NC1=C(C(=O)CC(C)(C)C1)C3c1ccccc1 (stereo not drawn)	-233	-10	i	47*	4	3	8	11*
SMILES	ADAM17 inh	GASC-1 inh	ADAM10 inh	KLK7 zymogen act	NR2E3 ag-1	NR2E3 ag-2	KLK7 act conf	EDANS-DABCYL int	others
Cc1ccc(CNC(=O)CSc2nc3n[nH]c(C)c3c(=N)n2-c2cccc(C)c2)cc1	-7	1	-29	13*	24	6	28*	27*
C=CCOC(=O)COc1ccc2c(C)c(C)c(=O)oc2c1	-88	-4	-364	15*	-15	-1	11	14*
COc1ccc(O)c(C(=O)c2cnn(C(=O)c3cccc(N(C)C)c3)c2)c1	-32	-8	-105	51*	-100	.	168*	157*
Cc1ccc(-n2nc3c(=O)n(CCCC(=O)NCCc4ccccc4)nc(C)c3c2C)cc1	-4	11	-19	0	18	0	.	.
Cc1ccccc1C(=O)NNc1ccc(-c2csnn2)cc1	-4	4	-8	-1	5	2	.	.
C[C@]12c3[nH]c4cc(-c5ccco5)ccc4c3CCN1C(=O)[C@@H](CC(=O)NCc1cccc(C(F)(F)F)c1)C[C@@H]2C(=O)N1CCOCC1	-125	.	-437	16*	4	.	-1	-2
COc1ccc2c(c1)cc1n2CCN=C1NCCO	-54	8	-203	17*	-18	4	20*	27*
COC(=O)[C@@]1(Cc2ccc(F)cc2)[C@H]2c3cc(C(=O)N(C)C)n(Cc4ccc(OC)c(OC)c4)c3C[C@H]2CN1C(=O)c1ccccc1	2	5	8	1	.	-2	.	.
Cc1oc2c(CN3CCCC(C)C3)c(O)ccc2c(=O)c1-c1ccccc1 (stereo not drawn)	-438	0	i	33*	-26	1	23*	23*

From PubChem BioAssay
